F508del corr: CFTR F508del correction in bronchial cells. AID 720511. activity (quench increase), % at 7.58 µM. 350,000 tested, 0.36% active. CFBE cells, YFP halide quenching; stimulated with forskolin plus potentiator P3; % fluorescence drop versus neutral controls;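 active means mean added fluorescence quench of at least 8% versus neutral control, with both replicates also reaching 8%; inconclusive means only one of the mean or replicate conditions met; inactive means mean below 8% and not both replicates reaching 8%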;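 further: cells transiently co-express mutant CFTR-F508del with the halide-sensitive YFP; corrector assay measuring rescue of mutant channel to the surface after 24 h compound exposure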
FGF22 binding: shifts melting point of recombinant human FGF22. Q9HCT0. recombinant FGF22 thermal shift, SYPRO orange fluorescence; percent of sucrose octasulfate shift, DMSO zero. activity (Tm shift, normalised), % at 9.99 µM. 340,000 tested, 1.5% active. AID 651658;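 active means mean Tm shift, scaled 0 neutral to 100 positive control, at about 1.3% or above, every replicate too, limit read from the data; inconclusive means no clear call, values can overlap the other calls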
ERAP1 inh: inhibitors of human ERAP1 aminopeptidase. AID 652197. recombinant ERAP1, Leu-AMC fluorescence, 60 min. inhibition, % at 10.7 µM. 340,000 tested, 0.15% active;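 active means mean replicate inhibition of at least 30%, or all replicates individually reaching that 30% level; inactive means mean below 30% and not every replicate reaching it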
E-sel inducer: induces E-selectin expression in human endothelial cells. P16581. HUVEC E-selectin immunofluorescence imaging; normalized: neutral wells 0, TNF-alpha wells 100. activation, % at 7.58 µM. 260,000 tested, 0.37% active;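 active means mean E-selectin-positive cell signal at least 10% of the positive control, reached in at least 60% of replicates, without over 20% cell loss; inconclusive means no rule given, readout overlaps actives, possibly toxicity-flagged; inactive means the rest, including those meeting only one limit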
Target sequence (P16581 whole entry, looked up): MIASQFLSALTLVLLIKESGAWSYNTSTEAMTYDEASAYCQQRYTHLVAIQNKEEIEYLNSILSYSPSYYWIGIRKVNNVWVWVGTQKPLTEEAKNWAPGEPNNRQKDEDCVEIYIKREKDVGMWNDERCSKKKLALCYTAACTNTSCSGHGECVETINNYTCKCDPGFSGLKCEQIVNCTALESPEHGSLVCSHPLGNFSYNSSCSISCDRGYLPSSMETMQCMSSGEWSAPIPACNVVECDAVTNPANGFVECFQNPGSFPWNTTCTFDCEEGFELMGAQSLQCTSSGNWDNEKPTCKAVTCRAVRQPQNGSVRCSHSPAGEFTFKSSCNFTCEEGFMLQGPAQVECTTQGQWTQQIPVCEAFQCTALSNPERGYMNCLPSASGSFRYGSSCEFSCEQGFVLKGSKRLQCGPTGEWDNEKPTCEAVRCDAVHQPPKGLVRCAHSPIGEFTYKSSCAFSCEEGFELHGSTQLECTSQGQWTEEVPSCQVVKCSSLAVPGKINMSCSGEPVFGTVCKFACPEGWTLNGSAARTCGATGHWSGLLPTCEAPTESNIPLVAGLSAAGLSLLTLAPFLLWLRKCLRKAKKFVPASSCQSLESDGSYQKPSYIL
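System: HUVEC, human umbilical vein endothelial cells; quantity: 3,000 cells/well; buffer or medium: EGM-2 medium, gelatin-coated wells; dosing: single-point compound dose; detection: immunofluorescence imaging; evaluation: % PE-positive cells; benchmarks: TNF-alpha, DMSO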
DENV2 CPE: protects cells from dengue virus 2 cytopathic effect; DENV2-infected cells, cytopathic effect rescue, plate reader; CPE inhibition, % at 9.99 µM; AID 651640; 350,000 tested, 1.7% active; in the data active means CPE inhibition above about 20%, passing the limit was not always enough; inconclusive means no clear call, values can overlap the other calls; tested in BHK-21 cells
Large screens that a line does not name were inactive; ! = not confirmed by another sample. Shown are actives, neighbours in structure and some others; about 3.7% of the full set was active somewhere.

COc1ccc(S(=O)(=O)N(C)C[C@H]2Oc3ccc(NS(=O)(=O)c4ccc(Cl)cc4)cc3C(=O)N([C@H](C)CO)C[C@H]2C)cc1	none
O=C(C[C@H]1C/C=C\CC[C@H](Cc2ccc(F)cc2)C(=O)O[C@@H](c2ccccc2)CNC1=O)N[C@H](CO)Cc1ccccc1	DENV2 CPE 86 (no result: ERAP1 inh)
COC(=O)c1cc2c(n(Cc3ccccc3)c1=O)CCCC2=O	FGF22 binding 43.3
CCc1nnc(NC(=O)c2ccc3nc(CC)c(CC)nc3c2)s1	FGF22 binding 43.3
C[C@@H]1CN([C@@H](C)CO)C(=O)c2cccc(NS(=O)(=O)c3cccs3)c2O[C@@H]1CN(C)C(=O)NC1CCCCC1	none
CCCC(=O)Nc1ccc2c(c1)C(=O)N(C)C[C@@H](OC)[C@@H](C)CN(C(=O)C1CCCC1)[C@@H](C)CO2	none
Cc1cc(N2CCN(C)CC2)n2nc(-c3ccc(Cl)cc3)nc2n1	DENV2 CPE 35
CCS(=O)(=O)N1CC2(C1)[C@@H](c1ccccc1)[C@H](CO)N2Cc1ccccn1	DENV2 CPE 22
CC(c1ccon1)N(C)Cc1c(C(=O)N(C)Cc2ccccc2)nc2ccccn12 (stereo not drawn)	FGF22 binding 43 (no result: F508del corr, E-sel inducer)
CCc1sc(N2[C@H](C#N)[C@H](c3ccccc3-c3ccccc3)[C@H]2CO)nc1C	DENV2 CPE 76
Cc1ccc(N2CCN(C(=S)Nc3ccccc3)CC2)cc1	FGF22 binding 43, DENV2 CPE inconclusive (no result: E-sel inducer)
O=C(Nc1cccc(N2C(=O)C=CC2=O)c1)c1cccs1	ERAP1 inh 33
CC(C)(C)c1ccc(C(=O)O/N=C(\N)c2ccccc2)cc1	none
O=C(CNCc1ccccc1)Nc1ccccc1-c1ccccc1	FGF22 binding 44.0 (no result: E-sel inducer)
COc1ccc(CN2[C@H](CO)[C@H]3c4ccccc4NC[C@H]32)cc1	none
Cc1ccc(S(=O)(=O)N(C)/C(=N/S(=O)(=O)c2ccccc2)c2ccccc2)cc1	none (no result: E-sel inducer)
COc1ccc(S(=O)(=O)N(C)C[C@H]2Oc3ccc(NC(=O)CCCN(C)C)cc3C(=O)N([C@H](C)CO)C[C@@H]2C)cc1	none
O=C(c1ccncc1)N1CCCC(N2CCN(c3cccc(C(F)(F)F)c3)CC2)C1 (stereo not drawn)	DENV2 CPE 21
CCOC(=O)C1(Cc2ccccc2)CCN(Cc2cnn(C(C)C)c2)CC1	none (no result: E-sel inducer)
CC(=O)n1cc([C@@H]2C=C(C(=O)O)O[C@H](OCc3ccc(CO)cc3)C2)c2ccccc21	DENV2 CPE 28.5!
C[C@H](CO)N1C[C@H](C)[C@H](CN(C)Cc2ccc(C(=O)Nc3ccccc3N)cc2)Oc2ccc(NS(C)(=O)=O)cc2CC1=O	none
COc1ccccc1S(=O)(=O)N[C@H]1CC[C@H](CC(=O)N2CCOCC2)O[C@@H]1CO	none
CCOCC(=O)NC1CCc2cc(OC)c(OC)c(OC)c2-c2ccc(SC)c(=O)cc21 (stereo not drawn)	FGF22 binding 43.2
Cc1cc(OCC(=O)NC2CC(C)(C)NC(C)(C)C2)c(C)cc1Br	DENV2 CPE 42
Cc1ccc(S(=O)(=O)Nc2ccc3c(c2)CC(=O)N([C@@H](C)CO)C[C@H](C)[C@H](CN(C)C(=O)Nc2ccc4c(c2)OCO4)O3)cc1	none
CNC(=O)C[C@@H]1CC[C@H]2[C@@H](COC[C@H](O)CN2S(=O)(=O)c2ccccc2Cl)O1	none (no result: ERAP1 inh)
C[C@H](CO)N1C[C@H](C)[C@@H](CN(C)S(=O)(=O)c2cccs2)OCCCC[C@H](C)Oc2ccc(NC(=O)Nc3ccc4c(c3)OCO4)cc2C1=O	none
C[C@@H]1CCCCO[C@@H](CN(C)Cc2ccc(C(=O)O)cc2)[C@H](C)CN([C@H](C)CO)C(=O)c2cc(NC(=O)CCC(F)(F)F)ccc2O1	none
CN1C(=O)CN(CCN2CC(=O)N(C)C(=O)C2)CC1=O	FGF22 binding 43
O=C(N/N=C/c1cccs1)c1n[nH]c2c1CCCC2	E-sel inducer 74.6 (no result: ERAP1 inh)
CCOC(=O)NC1CCc2cc(OC)c(OC)c(OC)c2-c2ccc(SC)c(=O)cc21 (stereo not drawn)	DENV2 CPE inconclusive
CCOC(=O)C[n+]1ccc2c([nH]c3ccccc32)c1C	ERAP1 inh 51 (no result: E-sel inducer)

High-throughput results deposited in PubChem BioAssay by Broad Institute.
